ChEMBL document CHEMBL2385035 (J Med Chem, 2013)
Active and inactive are the calls of the source. The calls are words filed in the database; no cut-off is given here.

How the values were obtained:
Rattus norvegicus [1] = assay: Antidiabetic activity in Zucker diabetic fatty rat assessed as increase in total GLP-1 level at 0.05 to 10 mg/kg, po bid for 2 weeks measured on day 14 relative to vehicle-treated control; type: functional, organism-based
In short: (§1)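 Male ZDF rats, 8 weeks old, dosed orally twice daily for 14 days in two separate studies. Day-14 tail-vein blood sampled for HbA1c and for plasma glucose (nonfasted), insulin and total GLP-1. Compared with vehicle-treated animals, significance at p < 0.05.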

[2] = target: T1, Ileal sodium/bile acid cotransporter (Rattus norvegicus, UniProt Q62633); assay: Inhibition of rat ASBT expressed in HEK293 cells assessed as inhibition of [3H]-taurocholate uptake after 90 mins by scintillation counting analysis; type: cell-based
T1 sequence (Q62633 whole entry): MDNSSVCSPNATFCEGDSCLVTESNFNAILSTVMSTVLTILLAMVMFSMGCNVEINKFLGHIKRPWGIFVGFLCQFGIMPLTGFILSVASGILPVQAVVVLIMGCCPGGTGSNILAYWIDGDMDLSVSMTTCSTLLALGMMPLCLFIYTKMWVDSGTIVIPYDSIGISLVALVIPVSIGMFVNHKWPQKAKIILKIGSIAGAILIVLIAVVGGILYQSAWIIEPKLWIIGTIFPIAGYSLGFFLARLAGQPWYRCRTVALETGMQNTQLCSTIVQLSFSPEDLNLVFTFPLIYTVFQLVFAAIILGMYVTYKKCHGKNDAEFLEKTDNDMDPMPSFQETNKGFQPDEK

[3] = target: T2, Ileal sodium/bile acid cotransporter (Mus musculus, UniProt P70172); assay: Inhibition of mouse ASBT expressed in HEK293 cells assessed as inhibition of [3H]-taurocholate uptake after 90 mins by scintillation counting analysis; type: cell-based
T2 sequence (P70172 whole entry): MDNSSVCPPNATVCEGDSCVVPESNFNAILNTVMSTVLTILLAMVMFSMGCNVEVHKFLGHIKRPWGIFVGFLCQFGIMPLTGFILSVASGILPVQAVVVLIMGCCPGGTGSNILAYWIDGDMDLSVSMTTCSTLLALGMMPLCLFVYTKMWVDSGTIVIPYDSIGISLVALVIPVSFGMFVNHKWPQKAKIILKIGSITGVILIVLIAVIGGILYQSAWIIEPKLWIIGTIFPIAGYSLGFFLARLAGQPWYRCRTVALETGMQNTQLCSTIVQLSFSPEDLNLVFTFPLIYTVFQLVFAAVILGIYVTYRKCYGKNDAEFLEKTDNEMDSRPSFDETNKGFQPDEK

Rattus norvegicus [4] = assay: Antidiabetic activity in Zucker diabetic fatty rat assessed as increase in plasma insulin level at 0.05 to 10 mg/kg, po bid for 2 weeks measured on day 14 relative to vehicle-treated control; type: functional, organism-based; in short: as §1
Rattus norvegicus [5] = assay: Antidiabetic activity in portal vein cannulated lean Sprague-Dawley rat assessed as increase in portal vein total GLP-1 level at 10 mg/kg, po measured after 3 to 8 hrs; type: functional, organism-based; parameters: dose 10 mg/kg
Rattus norvegicus [6] = assay: Antidiabetic activity in portal vein cannulated lean Sprague-Dawley rat assessed as effect on portal vein GIP level at 10 mg/kg, po measured after 3 to 8 hrs relative to vehicle-treated control; type: functional, organism-based; parameters: dose 10 mg/kg
[7] = Half life in Sprague-Dawley rat intestine at 10 mg/kg, po; type: ADME, organism-based; parameters: dose 10 mg/kg, route oral
Rattus norvegicus [8] = assay: In vivo inhibition of ASBT in portal vein cannulated lean Sprague-Dawley rat assessed as decrease in portal vein bile acid level at 10 mg/kg, po measured after 1 to 2 hrs relative to vehicle-treated control; type: functional, organism-based; parameters: dose 10 mg/kg
Rattus norvegicus [9] = assay: Antidiabetic activity in Zucker diabetic fatty rat assessed as reduction in blood HbA1c level at 0.05 to 10 mg/kg, po bid for 2 weeks measured on day 14 relative to vehicle-treated control; type: functional; parameters: scale not given: the % may be the effect or the level left; settings: dose mg/kg 0.05-10; in short: as §1
[10] = Cmax in Sprague-Dawley rat portal vein blood at 10 mg/kg, po; type: ADME, organism-based; parameters: dose 10 mg/kg, route oral
In short: (§2)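 Fed male SD rats given a single oral gavage dose of 10 mg/kg. Maximum parent drug concentration measured in portal vein blood and in systemic blood.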

Rattus norvegicus [11] = assay: Antidiabetic activity in Zucker diabetic fatty rat assessed as reduction in non-fasted plasma glucose level at 0.05 to 10 mg/kg, po bid for 2 weeks measured on day 14 relative to vehicle-treated control; type: functional; parameters: scale not given: the % may be the effect or the level left; settings: dose mg/kg 0.05-10; in short: as §1
[12] = Stability of the compound by glutathione trapping assay; type: physicochemical
[13] = Drug recovery in Sprague-Dawley rat feces at 10 mg/kg, po; type: ADME, organism-based; parameters: dose 10 mg/kg, route oral; settings: read-out: Drug recovery
Rattus norvegicus [14] = assay: Antidiabetic activity in portal vein cannulated lean Sprague-Dawley rat assessed as increase in portal vein PYY level at 10 mg/kg, po measured after 3 to 8 hrs; type: functional, organism-based; parameters: dose 10 mg/kg
[15] = Aqueous solubility of the compound; type: physicochemical; settings: buffer
Mus musculus [16] = assay: In vivo inhibition of ASBT in C57BL/6J mouse assessed as increase in fecal bile acid excretion measured for 24 hrs relative to 264W94; type: functional, Feces; parameters: concentration or dose not given beside the values
Rattus norvegicus [17] = assay: Antidiabetic activity in Zucker diabetic fatty rat assessed as increase in fecal bile acid excretion at 0.05 to 10 mg/kg, po bid for 2 weeks measured for 24 hrs post last dose relative to vehicle-treated control; type: functional, Feces; settings: dose mg/kg 0.05-10
[18] = Apparent permeability in MDCK cells expressing MDR1 at 3 uM after 60 mins by LC-MS/MS analysis; type: ADME, cell-based, Canis lupus familiaris; settings: dog
Mus musculus [19] = assay: In vivo inhibition of ASBT in C57BL/6J mouse assessed as increase in fecal bile acid excretion measured for 24 hrs; type: functional; settings: Feces
[20] = Cmax in Sprague-Dawley rat systemic blood at 10 mg/kg, po; type: ADME, organism-based; parameters: dose 10 mg/kg, route oral; in short: as §2
Rattus norvegicus [21] = assay: Antidiabetic activity in Zucker diabetic fatty rat assessed as increase in total GLP-1 level at 0.001 to 10 mg/kg, po bid for 2 weeks measured on day 14 relative to vehicle-treated control; type: functional, organism-based; in short: as §1
[22] = Thermal stability of the compound; type: physicochemical
[23] = Cmax in beagle dog systemic blood at 10 mg/kg, po; type: ADME, organism-based, Canis lupus familiaris; parameters: dose 10 mg/kg, route oral
In short: (§3)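 Solution dosed orally to fed SD rats (10 mg/kg), male beagle dogs (10 mg/kg) or cynomolgous monkeys (3 mg/kg). Parent compound measured in systemic circulation; rat lower limit of quantitation 1 ng/mL.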

Cynomolgus monkey = assay: Cmax in cynomolgous monkey systemic blood at 3 mg/kg, po; type: ADME, organism-based, Macaca fascicularis; parameters: dose 3 mg/kg, route oral; settings: in vivo, BLD = below limit of detection; in short: as §3
Rattus norvegicus [24] = assay: Antidiabetic activity in Zucker diabetic fatty rat assessed as reduction in blood HbA1c level at 0.001 to 10 mg/kg, po bid for 2 weeks measured on day 14 relative to vehicle-treated control; type: functional; parameters: scale not given: the % may be the effect or the level left; settings: dose mg/kg 0.001-10; in short: as §1
Rattus norvegicus [25] = assay: Antidiabetic activity in Zucker diabetic fatty rat assessed as increase in plasma insulin level at 0.001 to 10 mg/kg, po bid for 2 weeks measured on day 14 relative to vehicle-treated control; type: functional, organism-based; in short: as §1
Rattus norvegicus [26] = assay: Antidiabetic activity in Zucker diabetic fatty rat assessed as reduction in non-fasted plasma glucose level at 0.001 to 10 mg/kg, po bid for 2 weeks measured on day 14 relative to vehicle-treated control; type: functional; parameters: scale not given: the % may be the effect or the level left; settings: dose mg/kg 0.001-10; in short: as §1
[27] = target: T3, Ileal sodium/bile acid cotransporter (Homo sapiens, UniProt Q12908); assay: Inhibition of human ASBT expressed in HEK293 cells assessed as inhibition of [3H]-taurocholate uptake after 90 mins by scintillation counting analysis; type: cell-based
T3 sequence (Q12908 whole entry): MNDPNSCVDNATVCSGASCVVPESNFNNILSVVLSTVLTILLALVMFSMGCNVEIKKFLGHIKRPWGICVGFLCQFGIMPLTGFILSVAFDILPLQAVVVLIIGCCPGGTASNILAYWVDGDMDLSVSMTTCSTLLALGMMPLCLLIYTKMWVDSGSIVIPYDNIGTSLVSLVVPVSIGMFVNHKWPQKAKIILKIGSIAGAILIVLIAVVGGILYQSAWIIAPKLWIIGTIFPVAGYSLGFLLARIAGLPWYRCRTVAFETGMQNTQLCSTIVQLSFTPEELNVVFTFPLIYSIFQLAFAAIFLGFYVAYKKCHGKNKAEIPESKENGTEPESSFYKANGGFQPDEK

[28] = Aqueous solubility of the compound at pH 7.4; type: physicochemical; settings: buffer
Intestine = assay: Metabolic stability in Sprague-Dawley rat intestine assessed as formation of (7R,9R)-7-Butyl-7-ethyl-2-methoxy-5,5-dioxo-9-phenyl-6,7,8,9-tetrahydro-5H-5lambda(6)-thia-8-aza-benzocyclohepten-3-ol at 10 mg/kg, po after 2 to 24 hrs; type: ADME, organism-based; parameters: dose 10 mg/kg, route oral; settings: in vivo

SMILES | Activity (Rattus norvegicus [1]) | IC50 [2] | IC50 [3] | Activity (Rattus norvegicus [4]) | half-life [7] | Activity (Rattus norvegicus [9]) | Cmax [10] | Activity (Rattus norvegicus [11]) | dose excreted [13] | solubility [15] | Efficacy (Mus musculus [16]) | fold change (FC) (Rattus norvegicus [17]) | Papp at 1 h, 3 µM [18] | ED50 (Mus musculus [19]) | Cmax [20] | Stability [22] | IC50 [27] | further results
CCCC[C@]1(CC)CS(=O)(=O)c2cc(CP(=O)(O)O)c(OC)cc2[C@@H](c2ccccc2)N1 | Active | 0.9 nM | 0.5 nM | Active | > 12 h | 1.3% | 14 ng/mL | >50% | 87% | ≥ 0.2 mg/mL | 92% | 7 | 7 nm/s | 0.12 mg/kg | 3 ng/mL | – | – | Activity (Rattus norvegicus [5]): Active; Activity (Rattus norvegicus [6]): inactive; inhibition (Rattus norvegicus [8]): Active; Stability [12]: Unstable; Activity (Rattus norvegicus [14]): Active
CCCC[C@]1(CC)CS(=O)(=O)c2cc(CNC(CC(=O)O)CC(=O)O)c(OC)cc2[C@@H](c2ccccc2)N1 [LINERIXIBAT] | – | 1.9 nM | 2.1 nM | – | > 12 h | – | 4 ng/mL | – | 98% | ≥ 0.2 mg/mL | 94% | 7 | 7 nm/s | 0.022 mg/kg | – | Stable | 42 nM | Activity (Rattus norvegicus [21]): Active; Cmax [23]: 6 ng/mL; Cmax (Cynomolgus monkey): BLD; Activity (Rattus norvegicus [24]): 1.3%; Activity (Rattus norvegicus [25]): Active; Activity (Rattus norvegicus [26]): >50%; solubility [28]: > 7 mg/mL
CCCC[C@]1(CC)CS(=O)(=O)c2cc(CNCC(=O)O)c(OC)cc2[C@@H](c2ccccc2)N1 | Active | 0.2 nM | 0.3 nM | Active | > 12 h | 1.3% | 27 ng/mL | >50% | 92% | ≥ 0.2 mg/mL | 98% | 7 | 27 nm/s | 0.017 mg/kg | 1 ng/mL | Unstable | 4 nM | –
CCCC[C@]1(CC)CS(=O)(=O)c2cc(OC)c(OC)cc2[C@@H](c2ccccc2)N1 | – | 22 nM | 3 nM | – | – | – | 100 ng/mL | – | 3% | – | 100% | – | 107 nm/s | 0.13 mg/kg | 19 ng/mL | – | 180 nM | Stability (Intestine): Unstable
